Calls of active or inactive are those of the source. The rule behind the calls is not given here.

Data set [1] can be described thus: Cytotoxicity against BHK cells infected with West Nile virus replicon assessed as cell viability after 3 days by CellTiter 96 aqueous one solution cell proliferation assay. The class given is cell-based, Mesocricetus auratus. The conditions noted are these: hamster, 72 h. In outline: (§1)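 WNV replicon BHK cells, about 3 × 10^3/well, plated without antibiotic selection; next day compound in DMSO (10 μM final for screening, or eight serial dilutions), 3 days at 37°C, 5% CO2. Tetrazolium reagent, absorbance 450 nm, triplicate means versus DMSO wells; CC50 = 50% reduction in proliferation; CC50s mean ± SD of two experiments, top dose 200 μM.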
(In general: In antiviral work, replicon cells carry a viral genome segment that copies itself.)

The test system of the next data set is Hepatitis C virus. Description: Antiviral activity against HCV. It is filed as functional, organism-based. The conditions noted are these: Hepacivirus hominis.
Data set [2] relates to West Nile virus. Description: Antiviral activity against West Nile virus infected in BHK-WII RepRen1B cells assessed as inhibition of viral replication after 3 days by luciferase reporter gene assay. The conditions noted are these: 72 h. It is filed as functional, organism-based. In general terms: In a reporter assay the amount or activity of a reporter protein is the signal.

For data set [3], the system named is unidentified influenza virus. Description: Antiviral activity against Influenzae virus. The class given is functional, organism-based.
For data set [4], the system named is West Nile virus. Description: Antiviral activity against West Nile virus infected in BHK-WII RepRen1B cells assessed as inhibition of viral replication at 10 uM after 3 days by luciferase reporter gene assay relative to control. It is filed as functional. Conditions: 72 h. In outline:
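Compound (DMSO, 10 μM final) added next day in triplicate; lycorine 1 μM served as control inhibitor. Three days on, live-cell Renilla substrate (1:1000 in phenol-red-free DME, 10% FBS) replaced medium. Luminescence measured; triplicate means compared with DMSO-alone wells.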

The test system of a further data set is Human betaherpesvirus 5. Description: Antiviral activity against Human cytomegalovirus. It is filed as functional, organism-based.
Data set [5] has as its system Human immunodeficiency virus 1. Description: Antiviral activity against HIV1. It is filed as functional, organism-based.
A short description of data set [6]: Cytotoxicity against BHK cells infected with Dengue virus replicon assessed as cell viability at 10 uM after 3 days by CellTiter 96 aqueous one solution cell proliferation assay relative to control. Conditions: hamster, bhk, 72 h, 10 µM. The class given is cell-based, Mesocricetus auratus. In outline: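 DENV replicon BHK cells, 1.5 × 10^3/well, plated without antibiotic selection; next day compound in DMSO (10 μM final for screening, or eight serial dilutions), 3 days at 37°C, 5% CO2. Tetrazolium (MTS-type) reagent, absorbance 450 nm, triplicate means versus DMSO wells; CC50 = 50% reduction in proliferation; CC50s mean ± SD of two experiments, top dose 200 μM.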

For data set [7], the target named is Human immunodeficiency virus type 1 reverse transcriptase (Human immunodeficiency virus 1) (UniProt Q72547). In words: Inhibition of HIV1 reverse transcriptase.
The subject of the next data set is dengue virus type 3. In words: Displacement of [3H]-SAM from biotinylated Dengue virus 3 methyltransferase expressed in Escherichia coli at 20 uM preincubated for 20 mins followed by [3H]-SAM addition measured after 15 mins by scintillation counting analysis. The method in brief: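 Biotinylated refolded E. coli-expressed DENV3 MTase (580 nM) with SPA beads (1.5 mg/mL) and 20 μM competitor (compound, SAM or sinefungin) in Tris pH 7.5 buffer with NaCl, KCl, MgCl2, MnCl2, CHAPS, 20 min at 23°C; 3H-SAM (425 nM) added, 15 min at 23°C, centrifuged, scintillation proximity counting.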
(In general: Displacement assays read how much labelled ligand stays bound in the presence of the test substance.)

Another data set relates to Dengue virus. Description: Antiviral activity against Dengue virus infected in BHK pD2-hRucPac-2ATG cells assessed as inhibition of viral replication at 10 uM after 3 days by luciferase reporter gene assay relative to control. It is filed as functional. Conditions: 72 h. The method in brief: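 Renilla luciferase-bearing DENV subgenomic replicon BHK cells, kept on 3 μg/mL puromycin, seeded at 1.5 × 10^3/well without selection. Next day, 10 μM final compound in DMSO added to triplicate wells; MPA 1 μM as control inhibitor. After 3 days, medium swapped for live-cell Renilla substrate (1:1000, phenol-red-free DME, 10% FBS). Luminescence read; triplicate mean compared with DMSO-only wells.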

Data set [8] can be described thus: Cytotoxicity against BHK cells infected with West Nile virus replicon assessed as cell viability at 10 uM after 3 days by CellTiter 96 aqueous one solution cell proliferation assay relative to control. It is filed as cell-based, Mesocricetus auratus. The conditions noted are these: hamster, bhk, 72 h, 10 µM. In outline:
as §1

Consider `Cc1cn([C@H]2C[C@H](NC(=O)C(c3ccccc3)(c3ccccc3)c3ccccc3)[C@@H](CO[Si](C)(C)C(C)(C)C)O2)c(=O)[nH]c1=O`, for which, in data set [1], the CC50 (commonly the concentration giving 50% cytotoxicity) was 15 µM. Besides, the outcome (in the data set with Hepatitis C virus; in [3]; with Human betaherpesvirus 5; in data set [5]) was inactive. Further, the EC50 (in general, the concentration at which the effect is half-maximal) in the data set with West Nile virus [2] was 9.9 µM. Further, the inhibition (usually the change of the read-out against control, counted positive when it falls) at 10 µM with West Nile virus [4] turned out to be 54%; in the data set on Dengue virus it was 28%. Moreover, the Activity in data set [6] and in data set [8] was 100% throughout. In data set [7], the inhibition result is “inactive”. The inhibition entry in the data set with dengue virus type 3 was “Active”.
With `C[S+](CC[C@H](N)C(=O)[O-])C[C@H]1O[C@@H](n2cnc3c(N)ncnc32)[C@H](O)[C@@H]1O` (stereo not given in full), the inhibition entry in the data set on dengue virus type 3 was “Active”.
With `Nc1ncnc2c1ncn2[C@@H]1O[C@H](C[C@@H](N)CC[C@H](N)C(=O)O)[C@@H](O)[C@H]1O`, the inhibition result in the data set with dengue virus type 3 is “Active”.
Take `Cc1cn([C@H]2C[C@H](N3C(=O)CSC3c3ccc4[nH]ccc4c3)[C@@H](CO[Si](C)(C)C(C)(C)C)O2)c(=O)[nH]c1=O` (mixture of isomers): in [1], the CC50 was found to be 15 µM. Moreover, the outcome (in the data set on Hepatitis C virus; in [3]; in the data set on Human betaherpesvirus 5; in data set [5]) was inactive. In addition, the EC50 in the data set on West Nile virus [2] came out at 3.4 µM. The inhibition at 10 µM is 92% in the data set on West Nile virus [4] and 49% in the data set with Dengue virus. In addition, the Activity in data set [6] and in data set [8] was 99% throughout. Also, in data set [7], the inhibition entry was “inactive”. Further, in the data set with dengue virus type 3, the inhibition result is “Active”.
Turning to `Cc1cn([C@H]2C[C@H](n3nncc3-c3ccc(Oc4ccccc4)cc3)[C@@H](CO[Si](C)(C)C(C)(C)C)O2)c(=O)[nH]c1=O`, the result (in the data set with Hepatitis C virus; in [3]; with Human betaherpesvirus 5; in data set [5]) was inactive. Moreover, the inhibition at 10 µM in the data set with West Nile virus [4] and in the data set with Dengue virus was 95% each time. Moreover, the Activity came out at 73% in data set [6] and 79% in [8]. For the same compound, in [7], the inhibition entry was “inactive”.
As for `Cc1cn([C@H]2C[C@H](n3nncc3C3CC3)[C@@H](CO[Si](C)(C)C(C)(C)C)O2)c(=O)[nH]c1=O`, the result (with Hepatitis C virus; in data set [3]; with Human betaherpesvirus 5; in data set [5]) was inactive. The results for the inhibition at 10 µM with West Nile virus [4] and in the data set on Dengue virus were 21% and 6.4%, respectively. For the same compound, the Activity was 93% in [6] and 100% in [8]. In addition, the inhibition entry in data set [7] was “inactive”.
For the compound `Cc1cn([C@H]2C[C@H](n3cc(-c4cc5ccccc5c5ccccc45)nn3)[C@@H](CO[Si](C)(C)C(C)(C)C)O2)c(=O)[nH]c1=O`, the outcome (in the data set with Hepatitis C virus; in data set [3]; in the data set on Human betaherpesvirus 5; in data set [5]) was inactive. The figures for the inhibition at 10 µM with West Nile virus [4] and with Dengue virus were 97% and 77%, respectively. Besides, the Activity in data set [6] turned out to be 81%; in data set [8], 100%. Moreover, the inhibition result in data set [7] was “inactive”.
As for `Cc1cn([C@H]2C[C@H](NC(=O)c3c4ccccc4cc4ccccc34)[C@@H](CO[Si](C)(C)C(C)(C)C)O2)c(=O)[nH]c1=O`, the result (with Hepatitis C virus; in [3]; in the data set on Human betaherpesvirus 5; in [5]) was inactive. In addition, the inhibition at 10 µM with West Nile virus [4] came to 0%; in the data set on Dengue virus, 7.6%. In addition, the Activity in data set [6] is 98%; in data set [8], 100%. For the same compound, in data set [7], the inhibition entry was “inactive”.
As to `Cc1cn([C@H]2C[C@H](NC(=O)NC34CC5CC(CC(C5)C3)C4)[C@@H](CO[Si](C)(C)C(C)(C)C)O2)c(=O)[nH]c1=O`, the cytotoxic concentration (CC50) in data set [1] is 16 µM. In the data set with West Nile virus [2], the EC50 came to 10 µM. The inhibition entry in the data set with dengue virus type 3 is “Active”.
